Measurements taken from ChEMBL document CHEMBL4316619 (Bioorg Med Chem Lett, 2019).
Calls of active or inactive are those of the source. The rule behind the calls is not given here.

Columns and labels:
[1] = target: Non-structural protein 1 (Influenza A virus (strain A/Puerto Rico/8/1934 H1N1)) (UniProt P03496); assay: Inhibition of NS1 in Influenza A virus A/PR/8/34 (H1N1) infected in MDCK cells assessed as restoration of protein-induced reduction in IFN-beta mRNA expression at 20 uM measured after 6 hrs by RT-PCR analysis; type: cell-based; details: Influenza A virus (A/Puerto Rico/8/1934(H1N1))
Chain of Non-structural protein 1 (Influenza A virus (strain A/Puerto Rico/8/1934 H1N1)) (P03496 whole entry): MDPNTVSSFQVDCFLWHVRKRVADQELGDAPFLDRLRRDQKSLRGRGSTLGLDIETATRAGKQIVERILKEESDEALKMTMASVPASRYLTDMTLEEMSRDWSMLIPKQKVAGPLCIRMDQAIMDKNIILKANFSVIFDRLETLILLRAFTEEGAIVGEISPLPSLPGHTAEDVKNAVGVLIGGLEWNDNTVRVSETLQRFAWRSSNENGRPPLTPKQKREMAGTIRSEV
In short: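 MDCK cells infected with A/PR/8/34 at MOI 2 and incubated 6 h with compound at 20 μM. Cells harvested; IFN-β and β-actin mRNA detected by RT-PCR. Poly(I:C) lane serves as positive control for IFN-β induction.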

[2] = tested on: Influenza A virus; assay: Antiviral activity against Influenza A virus A/PR/8/34 (H1N1) infected in MDCK cells assessed as fold reduction in virus titer at 10 uM measured after 48 hrs by hemagglutination assay relative to control; type: functional, A/Puerto Rico/8/1934(H1N1)
In short: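 MDCK cells were infected with A/PR/8/34 (H1N1) at MOI 0.1 and incubated with compound for 48 h. Supernatant virus was then quantified by hemagglutination assay and standard TCID50 analysis. The single-concentration screen used 10 μM and reports fold reduction in titer. Dose-response runs used triplicate cultures, with percent titer decrease back-calculated from TCID50.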

[3] = tested on: MDCK; assay: Cytotoxicity against MDCK cells assessed as reduction in cell viability measured after 48 hrs by CellTiter Glo assay; type: cell-based, Canis lupus familiaris; details: dog
In short: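 MDCK cells were incubated with compound under the conditions of the 48 h replication assay. Cytotoxicity was read with the CellTiter-Glo ATP viability assay. Follow-up viability testing used 5, 10, 50 and 100 μM.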

[4] = tested on: Influenza A virus; assay: Effect on NS1 protein expression in Influenza A virus A/PR/8/34 (H1N1) infected in MDCK cells at 20 uM by Western blot analysis; type: functional, organism-based; details: A/Puerto Rico/8/1934(H1N1)
In short: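 MDCK cells, uninfected or infected with A/PR/8/34, treated with DMSO or compound at 20 μM. NS1 protein detected by Western blot, with α-tubulin as loading control.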

[5] = Stability of the compound in mouse liver microsomes assessed as parent compound remaining measured after 15 mins; type: ADME, Microsome; details: read-out: Stability
In short: (§1)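 Mouse liver microsomes; percent parent compound remaining measured at 0, 15 and 30 min.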

[6] = target: Luciferin 4-monooxygenase (Photinus pyralis) (UniProt P08659); assay: Effect on firefly luciferase activity expressed in 293 cells at 50 uM by luminescence assay; type: cell-based
Chain of Luciferin 4-monooxygenase (Photinus pyralis) (P08659 whole entry): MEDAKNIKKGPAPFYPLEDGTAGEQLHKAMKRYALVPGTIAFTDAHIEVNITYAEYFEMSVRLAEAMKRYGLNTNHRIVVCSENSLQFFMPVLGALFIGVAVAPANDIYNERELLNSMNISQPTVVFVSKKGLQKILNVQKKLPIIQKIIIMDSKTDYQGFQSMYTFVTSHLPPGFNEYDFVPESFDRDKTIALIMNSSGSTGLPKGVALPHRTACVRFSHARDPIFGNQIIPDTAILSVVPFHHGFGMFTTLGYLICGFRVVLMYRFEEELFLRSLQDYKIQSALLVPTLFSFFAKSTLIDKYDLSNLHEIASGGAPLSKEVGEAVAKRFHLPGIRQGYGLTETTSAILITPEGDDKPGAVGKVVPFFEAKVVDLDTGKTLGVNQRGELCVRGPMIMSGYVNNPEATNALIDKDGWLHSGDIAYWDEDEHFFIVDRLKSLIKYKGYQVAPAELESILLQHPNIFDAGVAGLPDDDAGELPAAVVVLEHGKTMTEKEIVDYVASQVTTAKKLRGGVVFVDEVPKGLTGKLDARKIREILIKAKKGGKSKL

[7] = tested on: Influenza B virus; assay: Antiviral activity against Influenza B virus (B/Brisbane/60/2008) infected in MDCK cells assessed as reduction in virus-induced cytopathic effect measured on day 5 by Celltiter-Glo luminescence assay; type: functional, organism-based
[8] = Apparent permeability across basolateral to apical side in human Caco2 cells measured after 2 hrs; type: ADME, cell-based; details: caco-2, 2 h
In short: (§2)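 Permeability was measured across Caco-2 monolayers in both directions, apical to basolateral and basolateral to apical. […] Runs were done with and without 3% BSA, and mass recovery (%) was reported for each direction. Efflux ratio = Papp B→A / Papp A→B.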

[9] = target: Non-structural protein 1 (Influenza A virus (strain A/Puerto Rico/8/1934 H1N1)) (UniProt P03496); assay: Inhibition of Influenza A virus A/PR/8/34 (H1N1) NS1 expressed in 293 cells assessed as increase in poly(I:C)-induced IFN-beta reporter activity treated 16 hrs […] measured after 24 hrs by luciferase reporter gene assay; type: cell-based; details: Influenza A virus (A/Puerto Rico/8/1934(H1N1))
In short: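 293 cells co-transfected with a human IFN-β promoter-driven firefly luciferase reporter and NS1 expression constructs. At 16 h post-transfection, poly(I:C) 50 μg/mL plus compound (20 μM) or 1% DMSO added for a further 24 h; luciferase read by luminometer. Untransfected cells serve as baseline.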

[10] = Apparent permeability across apical to basolateral side in human Caco2 cells measured after 2 hrs; type: ADME, cell-based; details: caco-2, 2 h; in short: as §2
[11] = tested on: Influenza A virus; assay: Antiviral activity against Influenza A virus (A/California/7/2009(H1N1)) infected in MDCK cells assessed as reduction in virus-induced cytopathic effect measured on day 5 by Celltiter-Glo luminescence assay; type: functional, organism-based; details: 120 h
In short: (§3)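 MDCK cells were infected with seasonal influenza A strains through NIAID resources and scored for protection from virus-induced cell death. Compounds were tested at four concentrations (0.8, 4, 20, 100 μM). EC50/EC90 (reduction of viral cell death) and CC50 (reduction of cell viability) were derived in μM, and SI50 = CC50/EC50.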

[12] = tested on: Influenza A virus H3N2; assay: Antiviral activity against Influenza A virus (A/Brisbane/10/2007(H3N2)) infected in MDCK cells assessed as reduction in virus-induced cytopathic effect measured on day 5 by Celltiter-Glo luminescence assay; type: functional, organism-based; details: 120 h; in short: as §3
[13] = Stability of the compound in mouse liver microsomes assessed as parent compound remaining measured immediately; type: ADME, Microsome; details: read-out: Stability; in short: as §1
[14] = Aqueous kinetic solubility of the compound; type: physicochemical; details: buffer
[15] = Stability of the compound in mouse liver microsomes assessed as parent compound remaining measured after 30 mins; type: ADME, Microsome; details: read-out: Stability; in short: as §1
[16] = Cytotoxicity against MDCK cells assessed as reduction in cell viability measured on day 5 by Celltiter-Glo luminescence assay; type: cell-based, Canis lupus familiaris; details: dog, MDCK cells; in short: as §3
[17] = tested on: Saccharomyces cerevisiae; assay: Effect on growth of Yeast 9526-6-2 harboring pYES at 50 uM measured up to 60 hrs; type: organism-based; details: in vivo
In short: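 Control yeast carrying empty pYES and NS1-expressing NS1-pYES strain grown with DMSO or compound at 50 μM. Growth measured as OD600 at 22, 42 and 60 h.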

SMILES | fold change (FC) [2] | Activity [3] | also measured
O=C(NCCCc1ccccc1)c1ccccc1O | – | – | inhibition [1]: Active
COc1cccc(-n2nc(C)c3c(-c4ccc(O)c(OC)c4)ccnc32)c1 | 0 | Non-Toxic | –
COc1cc(-c2c(C#N)c(N)nc3c2c(C)nn3-c2ccc(C)c(C)c2)ccc1O | 4 | Non-Toxic | –
COc1cc(-c2c(C#N)c(N)nc3c2c(C)nn3-c2ccc(C)c(C)c2)cc(OC)c1OC | 0 | Non-Toxic | –
Cc1ccc(-n2nc(C)c3c(-c4ccc(O)c(O)c4)c(C#N)c(N)nc32)cc1 | 64 | Non-Toxic | –
Cc1nn(-c2ccc(Cl)cc2)c2nc(N)c(C#N)c(-c3ccc(O)c(O)c3)c12 | 256 | Non-Toxic | Activity [4]: inactive; remaining at 0.25 h [5]: 93%; Activity [6]: inactive; Activity [7]: inactive; Papp [8]: 2.64 ×10⁻⁶ cm/s; inhibition [9]: Active; Papp [10]: 0.34 ×10⁻⁶ cm/s; EC50 [11]: > 50000 nM; EC90 [11]: > 50 µM; EC50 [12]: > 50 µM; EC90 [12]: > 50 µM; remaining at 0 min [13]: 100%; Kinetic_solubility [14]: 1.9 µM; remaining at 0.5 h [15]: 90%; inhibition [1]: Active; CC50 at 5 day [16]: 20.4 to 31.9 µM; Activity [17]: Non-Toxic
COc1ccc(-c2c(C#N)c(N)nc3c2c(C)nn3-c2ccccc2)cc1OC | 2 | Non-Toxic | –
COc1ccc(-c2ccnc3c2c(C)nn3-c2ccc(F)cc2)cc1OC | 2 | Non-Toxic | –
COc1cc(-c2ccnc3c2c(C)nn3-c2ccc(F)cc2)ccc1O | 2 | Non-Toxic | –
COc1cc(-c2c(C#N)c(O)nc3c2c(C)nn3-c2ccccc2)ccc1O | 16 | Non-Toxic | –
COc1ccc(-c2c(C#N)c(O)nc3c2c(C)nn3-c2ccccc2)cc1OC | 2 | Non-Toxic | –
Cc1ccc(-n2nc(C)c3c(-c4ccc(O)c(O)c4)c(C#N)c(N)nc32)cc1C | 256 | Non-Toxic | Activity [4]: inactive; remaining at 0.25 h [5]: 78%; Activity [6]: inactive; Activity [7]: inactive; inhibition [9]: Active; EC50 [11]: 1200 nM; EC90 [11]: 3.4 µM; EC50 [12]: > 50 µM; EC90 [12]: > 50 µM; remaining at 0 min [13]: 100%; Kinetic_solubility [14]: 11.6 µM; remaining at 0.5 h [15]: 64%; inhibition [1]: Active; CC50 at 5 day [16]: 24.5 to 39.3 µM; Activity [17]: Non-Toxic
COc1cc(-c2ccnc3c2c(C)nn3-c2cccc(F)c2)ccc1O | 0 | Non-Toxic | –
NC(=O)c1ncn([C@@H]2O[C@H](CO)[C@@H](O)[C@H]2O)n1 [RIBAVIRIN] | – | – | EC50 [11]: 2200 nM; EC90 [11]: 3.5 µM; EC50 [12]: 28.8 µM; EC90 [12]: 34.9 µM
COc1cc(-c2c(C#N)c(N)nc3c2c(C)nn3-c2ccc(C)cc2)cc(OC)c1OC | 32 | Non-Toxic | –
COc1cc(-c2c(C(=O)O)cnc3c2c(C)nn3-c2ccc(F)cc2)ccc1O | 4 | Non-Toxic | –
COc1cccc(-c2ccnc3c2c(C)nn3-c2ccc(F)cc2)c1 | 4 | Toxic | –
COc1cc(-c2c(C#N)c(O)nc3c2c(C)nn3-c2ccccc2)cc(OC)c1OC | 16 | Non-Toxic | –
COc1ccc(-c2c3c(C)nn(-c4ccccc4)c3nc3[nH]c(=O)[nH]c(=O)c23)cc1O | 2 | Non-Toxic | –
CCOC(=O)c1cnc2c(c(C)nn2-c2ccc(F)cc2)c1-c1ccc(O)c(OC)c1 | 16 | Non-Toxic | –

SMILES | fold change (FC) [2] | Activity [3] | also measured
COc1cc(-c2c(C#N)c(N)nc3c2c(C)nn3-c2ccc(F)cc2)cc(OC)c1OC | 0 | Non-Toxic | Activity [7]: inactive; EC50 [11]: 18300 nM; EC90 [11]: 42.4 µM; EC50 [12]: > 50 µM; EC90 [12]: > 50 µM; CC50 at 5 day [16]: 0.87 to 6 µM
COc1cc(-c2ccnc3c2c(C)nn3-c2ccccc2)ccc1O | 2 | Non-Toxic | –
COc1ccc(-c2c(C#N)c(N)nc3c2c(C)nn3-c2ccc(Cl)cc2)cc1OC | 0 | Non-Toxic | –
COc1ccc(-c2c3c(C)nn(-c4ccccc4)c3nc3[nH]c(=O)[nH]c(=O)c23)cc1OC | 4 | Non-Toxic | –
COc1ccc(-c2c(C#N)c(O)nc3c2c(C)nn3-c2ccc(F)cc2)cc1OC | 0 | Non-Toxic | –
COc1cc(-c2c(C#N)c(N)nc3c2c(C)nn3-c2ccc(Cl)cc2)ccc1O | 32 | Non-Toxic | –
Cc1nn(-c2ccccc2)c2nc3[nH]c(=O)[nH]c(=O)c3c(-c3ccc4c(c3)OCO4)c12 | 4 | Non-Toxic | –
Cc1nn(-c2ccccc2)c2nc(N)c(C#N)c(-c3ccc(O)c(O)c3)c12 | 32 | Non-Toxic | –
COc1ccc(-c2c(C#N)c(N)nc3c2c(C)nn3-c2ccc(C)cc2)cc1OC | 0 | Non-Toxic | –
COc1cc(-c2c(C#N)c(N)nc3c2c(C)nn3-c2ccc(Cl)cc2)cc(OC)c1OC | 0 | Non-Toxic | –
COc1cc(-c2c(C#N)c(N)nc3c2c(C)nn3-c2ccc(F)cc2)ccc1O | 256 | Non-Toxic | Activity [4]: inactive; remaining at 0.25 h [5]: 74%; Activity [6]: inactive; Activity [7]: inactive; inhibition [9]: Active; EC50 [11]: 2100 nM; EC90 [11]: 4.6 µM; EC50 [12]: 10.1 µM; EC90 [12]: > 50 µM; remaining at 0 min [13]: 100%; Kinetic_solubility [14]: 3 µM; remaining at 0.5 h [15]: 60%; inhibition [1]: Active; CC50 at 5 day [16]: 24.7 to 48.3 µM; Activity [17]: Non-Toxic
Cc1nn(-c2ccc(F)cc2)c2nc(N)c(C#N)c(-c3ccc(O)c(O)c3)c12 | 16 | Non-Toxic | –
COc1cc(-c2c3c(C)nn(-c4ccccc4)c3nc3[nH]c(=O)[nH]c(=O)c23)cc(OC)c1O | 4 | Non-Toxic | –
COc1ccc(-n2nc(C)c3c(-c4ccc(O)c(OC)c4)ccnc32)cc1 | 32 | Non-Toxic | –
COc1cc(-c2c3c(C)nn(-c4ccccc4)c3nc3[nH]c(=O)[nH]c(=O)c23)ccc1O | 2 | Non-Toxic | –
COc1ccc(-c2c(C#N)c(N)nc3c2c(C)nn3-c2ccc(F)cc2)cc1OC | 2 | Non-Toxic | –
COc1cc(-c2c(C#N)c(N)nc3c2c(C)nn3-c2ccccc2)cc(OC)c1OC | 16 | Non-Toxic | –
COc1cc(-c2c(C#N)c(N)nc3c2c(C)nn3-c2ccc(C)cc2)ccc1O | 4 | Non-Toxic | –
COc1cc(-c2c(C#N)c(N)nc3c2c(C)nn3-c2ccccc2)ccc1O | 32 | Non-Toxic | –
